Consider 3 molecules from ChEMBL document CHEMBL1154040, “Synthesis and evaluation of novel F-18 labeled fluoroarylvaline derivatives: potential PET imaging agents for tumor detection” (Bioorg Med Chem Lett, 2009).

For data set [1], the system named is Femur. As to the kind of experiment: Biodistribution in S180 tumor-bearing KM mouse femur assessed per gram of tissue at 240 to 370 kBq, iv after 15 mins. In kind it is ADME, organism-based. The following applies: in vivo, 0.25 h. The essentials:
(§1)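 Female KM mice (20 ± 2 g) were used 14–18 days after inoculation of 5 × 10^6 S 180 tumor cells. The ¹⁸F tracer in saline was injected into the tail vein of awake mice. Mice were killed at 5, 15, 30, 60 or 120 min, and the femur was removed, weighed and gamma-counted. Results are background-corrected %ID/g, mean ± SD, n = 4.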

Data set [2] is described as follows: Biodistribution in S180 tumor present in KM mouse assessed per gram of tissue at 240 to 370 kBq, iv after 60 mins. Format: ADME, organism-based, Neoplasm. The note with it: in vivo, 1 h.
Data set [3] relates to Blood. As to the kind of experiment: Stability in tumor bearing KM mouse blood after 30 mins at 4 MBq, iv. Format: ADME, tissue-based. The following applies: 0.5 h. The essentials: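 Blood from tumor-bearing mice was collected after tracer injection and centrifuged at once for 5 min at 13,200 rpm. Supernatants from both centrifugation steps were combined, loaded onto a C18 Sep-Pak cartridge, washed with 2 ml water, then eluted.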

Data set [4] can be described thus: Ratio of drug level in S180 tumor to brain KM mouse at 240 to 370 kBq, iv after 30 mins. The note with it: in vivo, 0.5 h. Format: ADME, organism-based.
The subject of data set [5] is Heart. As to the kind of experiment: Biodistribution in S180 tumor-bearing KM mouse heart assessed per gram of tissue weight at 240 to 370 kBq, iv after 120 mins. Format: ADME, organism-based. The note with it: in vivo, 2 h.
Data set [6] concerns Blood. As to the kind of experiment: Biodistribution in S180 tumor-bearing KM mouse blood assessed per gram of tissue weight at 240 to 370 kBq, iv after 15 mins. In kind it is ADME, organism-based. The following applies: in vivo, 0.25 h.
For data set [7], the system named is Femur. Briefly: Biodistribution in S180 tumor-bearing KM mouse femur assessed per gram of tissue at 240 to 370 kBq, iv after 5 mins. Format: ADME, organism-based. The note with it: in vivo. The essentials:
as §1

Data set [8] can be described thus: Ratio of drug level in S180 tumor to brain KM mouse at 240 to 370 kBq, iv after 120 mins. Format: ADME, organism-based. The following applies: in vivo, 2 h.
Data set [9] in a line: Biodistribution in S180 tumor present in KM mouse assessed per gram of tissue at 240 to 370 kBq, iv after 30 mins. Format: ADME, organism-based, Neoplasm. The note with it: in vivo, 0.5 h.
For data set [10], the system named is Femur. Briefly: Biodistribution in S180 tumor-bearing KM mouse femur assessed per gram of tissue at 240 to 370 kBq, iv after 30 mins. In kind it is ADME, organism-based. The following applies: in vivo, 0.5 h. The essentials:
as §1

Data set [11] relates to Kidney. As to the kind of experiment: Biodistribution in S180 tumor-bearing KM mouse kidney assessed per gram of tissue at 240 to 370 kBq, iv after 5 mins. In kind it is ADME, organism-based. The following applies: in vivo.
Data set [12] has as its system Blood. As to the kind of experiment: Biodistribution in S180 tumor-bearing KM mouse blood assessed per gram of tissue weight at 240 to 370 kBq, iv after 5 mins. Format: ADME, organism-based. The note with it: in vivo.
For data set [13], the system named is Liver. As to the kind of experiment: Biodistribution in S180 tumor-bearing KM mouse liver assessed per gram of tissue at 240 to 370 kBq, iv after 60 mins. In kind it is ADME, organism-based. The following applies: in vivo, 1 h.
Data set [14] concerns Spleen. Briefly: Biodistribution in S180 tumor-bearing KM mouse spleen assessed per gram of tissue at 240 to 370 kBq, iv after 60 mins. Format: ADME, organism-based. The following applies: in vivo, 1 h.
Data set [15] concerns Muscle tissue. Briefly: Biodistribution in S180 tumor-bearing KM mouse muscle assessed per gram of tissue at 240 to 370 kBq, iv after 30 mins. Format: ADME, organism-based. The note with it: in vivo, 0.5 h.
The subject of data set [16] is Kidney. As to the kind of experiment: Biodistribution in S180 tumor-bearing KM mouse kidney assessed per gram of tissue at 240 to 370 kBq, iv after 120 mins. In kind it is ADME, organism-based. The note with it: in vivo, 2 h.
In data set [17] the test system is Spleen. As to the kind of experiment: Biodistribution in S180 tumor-bearing KM mouse spleen assessed per gram of tissue at 240 to 370 kBq, iv after 15 mins. In kind it is ADME, organism-based. The note with it: in vivo, 0.25 h.
The test system of data set [18] is Femur. As to the kind of experiment: Biodistribution in S180 tumor-bearing KM mouse femur assessed per gram of tissue at 240 to 370 kBq, iv after 120 mins. Format: ADME, organism-based. The following applies: in vivo, 2 h. The essentials: as §1
The subject of data set [19] is Liver. As to the kind of experiment: Biodistribution in S180 tumor-bearing KM mouse liver assessed per gram of tissue weight at 240 to 370 kBq, iv after 15 mins. Format: ADME, organism-based. The note with it: in vivo, 0.25 h.
The subject of data set [20] is Femur. Briefly: Biodistribution in S180 tumor-bearing KM mouse femur assessed per gram of tissue at 240 to 370 kBq, iv after 60 mins. Format: ADME, organism-based. The note with it: in vivo, 1 h. Put shortly:
as §1

A short description of data set [21]: Ratio of drug level in S180 tumor to blood in KM mouse at 240 to 370 kBq, iv after 30mins. The note with it: tumour, 0.5 h. Format: ADME, organism-based.
Data set [22] in a line: Ratio of drug level in S180 tumor to muscleKM mouse at 240 to 370 kBq, iv after 15 mins. In kind it is ADME, organism-based, KM. The note with it: in vivo, 0.25 h.
Data set [23] can be described thus: Ratio of drug level in S180 tumor to blood in KM mouse at 240 to 370 kBq, iv after 60 mins. The following applies: tumour, 1 h. In kind it is ADME, organism-based.

For `CC(C)[C@H](NC(=O)c1ccc([N+](=O)[O-])cc1[18F])C(=O)O`, the Drug uptake in [1] turned out to be 4.02 %ID; in data set [2], 0.27 %ID; in data set [5], 0.05 %ID; in [6], 1.27 %ID; in data set [7] it was 3.61 %ID; in [9], 0.56 %ID. For the same molecule, the Drug uptake is reported as 3.38 %ID in data set [10]; 11.9 %ID in data set [11]; 2.43 %ID in data set [12]; 0.77 %ID in [13]; 0.24 %ID in data set [14]; 0.21 %ID in [15]. Besides, the Drug uptake was 0.3 %ID in data set [16]; 0.6 %ID in data set [17]; 2.15 %ID in [18]; 3.35 %ID in data set [19]; 2.47 %ID in [20]. The Stability result in [3] is “Stable”. Besides, the tumor/brain ratio in data set [4] is 13.3; in [8], 6.9. Further, the tumor/blood ratio in [21] was determined as 2.32; in data set [23], 1.83. Moreover, in data set [22], the tumor/muscle ratio came out at 1.95.
Regarding `COC(=O)[C@@H](NC(=O)c1ccc([N+](=O)[O-])cc1[18F])C(C)C`, the Drug uptake in [1] is reported as 2.23 %ID; in data set [2], 0.95 %ID; in data set [5] it was 0.08 %ID; in [6], 2.18 %ID; in [7], 1.6 %ID; in [9], 1.97 %ID. Besides, the Drug uptake in data set [10] was 2.11 %ID; in data set [11], 17.9 %ID; in data set [12] it was 3.09 %ID; in data set [13], 0.27 %ID; in [14], 0.31 %ID; in data set [15] it was 0.82 %ID. In addition, the Drug uptake in [16] is listed as 0.29 %ID; in data set [17], 1.13 %ID; in [18], 2.01 %ID; in data set [19], 8.6 %ID; in data set [20], 2.09 %ID. In addition, the Stability entry in data set [3] is listed as “Stable”. The tumor/brain ratio in [4] stood at 7.06; in data set [8], 2.61. The tumor/blood ratio in data set [21] came out at 2.91; in data set [23], 3.44. For the same molecule, the tumor/muscle ratio in data set [22] came to 1.48.
For `OC[C@H]1O[C@@H](O)[C@H]([18F])[C@@H](O)[C@@H]1O` [FLUDEOXYGLUCOSE-F18], the Drug uptake is 2.16 %ID in data set [2]; 6.27 %ID in data set [5]; 0.46 %ID in data set [6]; 1.86 %ID in data set [9]; 2.16 %ID in data set [11]; 1.09 %ID in data set [12]. For the same molecule, the Drug uptake in data set [13] was 0.22 %ID; in [14], 0.83 %ID; in data set [15], 1.07 %ID; in [16], 0.25 %ID; in [17] it was 0.95 %ID; in [19] it was 0.47 %ID. Also, the tumor/brain ratio in data set [4] is 0.61; in [8], 1.33. In addition, in [22], the tumor/muscle ratio came out at 1.37. Besides, in data set [23], the tumor/blood ratio is 19.5.
